DAGLB inhibitor – blocks human DAGLB lipase activity. Q8NCG7. HEK293T DAGLB membrane lysate, EnzChek fluorogenic substrate. inhibition, % at 5.17 µM. actives 0.059% (n = 340,000). AID 504411; in the data active = inhibition above about 34%;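 also: 0% = enzyme with vehicle and 100% = wells lacking enzyme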
FGF22 binding – shifts melting point of recombinant human FGF22; actives 1.5% (n = 340,000); activity (Tm shift, normalised), % at 9.99 µM; recombinant FGF22 thermal shift, SYPRO orange fluorescence; percent of sucrose octasulfate shift, DMSO zero; Q9HCT0;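 active = mean Tm shift, scaled 0 neutral to 100 positive control, at about 1.3% or above, every replicate too, limit read from the data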
MT1-MMP act inh – inhibitors of human MT1-MMP activation; P50281; HT1080 RFP-PRO-GFP cells, GFP/RFP ratio fluorescence, overnight; percent of plate control window, DMSO zero; GFP/RFP ratio change, % at 20 µM; actives 0.061% (n = 360,000); AID 651647;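 active = GFP/RFP ratio change of at least 30% with cell ATP level not reduced by more than half and red fluorescence within 50% of control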
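Compound: 20 µM single dose, 1% DMSO / System: HT1080 RFP-PRO-GFP cells / Controls: DMSO and RFP-L50D-GFP cell wells / Read-out basis: GFP/RFP fluorescence ratio / Schedule: overnight compound exposure at 37 °C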
VLA-4 inh – inhibition in a human VLA-4 binding assay; P13612; VLA-4 expressing cells, ligand binding flow cytometry; inhibition, % (about 7 µM as worked out from the volumes in the protocol); actives 0.2% (n = 330,000); in the data active = inhibition above about 50%
Exocytosis inh – lytic granule exocytosis inhibition; TALL-104 LAMP-1 surface exposure, flow cytometry; cells stimulated with thapsigargin and PMA; inhibition, % at 10 µM; actives 0.66% (n = 360,000); AID 651702;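 active = inhibition above about 55%, limit read from the data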
ABCB6 inh 2 – inhibitors of human ABC transporter ABCB6; fluorescence ratio to DMSO, % at 10 µM; actives 0.19% (n = 360,000); Q9NP58; K562-ABCB6 porphyrin accumulation, flow cytometry, 1 h; active compounds read low;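 active = fluorescence ratio to DMSO below 75%, the collection mean minus 3 SD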;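 also: signal is porphyrin accumulated inside mitochondria; 100% equals median channel fluorescence of DMSO control wells; lower ratio means ABCB6 inhibition with less porphyrin fluorescence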
An asterisk follows results filed as active; . = no result given. The list is not random: actives were taken first. Their share in the collection is about 2%.

SMILES | DAGLB inhibitor | FGF22 binding | MT1-MMP act inh | VLA-4 inh | Exocytosis inh | ABCB6 inh 2
COC(=O)C1=C(C)N(Cc2ccco2)C(=O)/C1=C\c1ccc(N(C)C)cc1 | 6 | . | -142 | 2 | -3 | 98
CC(=O)c1sc(NC(=O)CCCOc2ccc(Cl)cc2)nc1C | -1 | 43* | -1 | 6 | 0 | 98
COc1ccc(NC(=O)N(C)C[C@H]2OCCCC[C@H](C)Oc3ccc(NC(=O)Nc4c(C)noc4C)cc3C(=O)N([C@H](C)CO)C[C@@H]2C)cc1 | . | 0 | . | . | . | .
COc1cccc(NC(=S)Nc2cc(C(=O)O)ccc2N2CC3CC(C2)c2cccc(=O)n2C3)c1 (centres undefined) | -2 | 3.3* | 1 | 20 | -2 | 90
C1=C(c2ccccc2)Nc2ncnn2C1c1ccccc1 (centres undefined) | 0 | 0 | -9 | 37 | -5 | 97
Cc1noc(C)c1NC(=O)Nc1ccc2c(c1)C(=O)N([C@@H](C)CO)C[C@@H](C)[C@H](CN(C)C(=O)Nc1cccc3ccccc13)OCCCC[C@@H](C)O2 | . | 0 | . | . | . | .
O=[N+]([O-])c1ccc(/C=N/NC(=S)Nc2ccc(Cl)cc2Cl)s1 | 11 | 0 | -11 | -46 | 94* | 114
C[C@H]1CN([C@@H](C)CO)C(=O)CCCn2cc(nn2)CO[C@H]1CN(C)S(=O)(=O)c1ccc(F)cc1 | . | 0 | . | . | . | .
COC(=O)Cc1nnn2c1[C@H](C)[C@@H](OC)c1cccc(Cl)c1-2 | . | 82* | . | . | . | .
O=[N+]([O-])c1ccc(S(=O)(=O)CC(CN2CCCCC2)N2CCCCC2)cc1 (centres undefined) | -2 | 0 | -8 | 33 | 64* | 103
NS(=O)(=O)c1ccc(CCNC(=O)c2cc(-c3ccccn3)nc3ccc(Br)cc23)cc1 | 6 | 43* | -1 | -22 | 0 | 91
CCO[C@H]1OC(C(=O)N2CCCC2)=C[C@@H](c2ccc3c(c2)OCO3)[C@@H]1CCCO | . | 0 | . | . | . | .
CCOC(=O)c1cc(C#N)c(SCC(N)=O)[nH]c1=O | -3 | 0 | -18 | -18 | 4 | 95
O=C(NCCc1ccccc1)[C@@H]1[C@@H](CO)[C@@H]2Cn3c(cccc3=O)[C@H]1N2CC1CC1 | . | 0 | . | . | . | .
COc1ccc(CNC(=O)C[C@@H]2CC[C@H](NC(=O)Nc3ccc4c(c3)OCO4)[C@@H](CO)O2)cc1 | . | 0 | . | . | . | .
N#C/C(=C/c1cccc(O)c1)C(=O)NCc1ccc(Cl)cc1 | -2 | 0 | 0 | 10 | -8 | 95
CN(Cc1ccc2nonc2c1)Cc1nc(CC2CC2)no1 | -3 | 43* | -1 | -1 | 4 | 95
Oc1c(CN2CCN(c3ccccn3)CC2)cc(Cl)c2cccnc12 | 3 | . | -8 | -7 | 35 | 98
COc1cccc(CNC(=O)COC(=O)c2c(NC(C)=O)sc(C)c2C)c1 | 0 | 43* | 2 | 3 | 9 | 92
NC(Cc1ccccc1)c1csc(Nc2ccc(C(=O)c3ccccc3)cc2)n1 (centres undefined) | . | 0 | -10 | . | 11 | 93
CC1CCc2c(C(=O)NCc3cccnc3)csc2C1 (centres undefined) | 0 | 43* | 3 | -1 | 9 | 104
Cc1nc2c(Br)c3nc(C(F)(F)F)[nH]c3c(Br)c2[nH]1 | -4 | . | 3 | 9 | -8 | 103
C[C@H]1CCCCO[C@@H](CN(C)C(=O)Nc2ccc3c(c2)OCO3)[C@@H](C)CN([C@@H](C)CO)C(=O)c2cc(NS(=O)(=O)c3cccs3)ccc2O1 | . | 0 | . | . | . | .
COc1cc2c(cc1OC)C(=O)C(Br)CC2 (centres undefined) | -10 | . | 2 | . | 100* | 97
O=C(c1ccco1)N1CCN(C(=O)c2cc(Cl)nc3ccccc23)CC1 | 0 | 0 | 4 | -6 | -4 | 96
SMILES | DAGLB inhibitor | FGF22 binding | MT1-MMP act inh | VLA-4 inh | Exocytosis inh | ABCB6 inh 2
COc1ccc(N(CC(=O)Nc2cc(C)cc(C)c2)S(=O)(=O)c2ccccc2[N+](=O)[O-])c(OC)c1 | -3 | 0 | -3 | -6 | -11 | 108
CC(=O)Nc1ccc(S(=O)(=O)N2CCN(c3cnn(C)c(=O)c3Cl)CC2)cc1 | 0 | 43* | -6 | 3 | -1 | 82
N#Cc1c(N)nc(Sc2ccc(Cl)cc2)c(C#N)c1-c1ccccc1Cl | -8 | 0 | -7 | 6 | 79* | 98
COc1ccc(C(C(=O)NCc2ccccc2)N(Cc2ccco2)C(=O)c2snc(C(N)=O)c2N)cc1OC (centres undefined) | 0 | 0 | 3 | -22 | 56* | 100
CC(=O)NCCC(=O)N1CCCC(CNC(=O)c2ccc(-c3ccccc3)cc2)C1 (centres undefined) | 0 | 43* | -5 | -18 | -4 | 102
CC=Cc1ccc2n(c1=O)C[C@H]1[C@H](CO)[C@@H](C(=O)N3CCCCC3)[C@@H]2N1C(=O)C1CCC1 (mixture of isomers) | . | 0 | . | . | . | .
COc1ccc(S(=O)(=O)N(C)C[C@@H]2Oc3c(NC(=O)c4cnccn4)cccc3C(=O)N([C@H](C)CO)C[C@@H]2C)cc1 | . | 0 | . | . | . | .
COc1ccc(NC(=O)/C(Cl)=C(/Cl)S(=O)(=O)Cc2ccc(C)cc2)cn1 | 13 | . | 2 | . | 97* | 89
CCc1ccc(OCCCC(=O)NCc2ccco2)cc1 | -5 | 44* | 0 | -1 | -10 | 100
O=C(O)C1=CCC(c2ccc(Cl)c(Cl)c2)N(S(=O)(=O)c2ccc(F)cc2)C1c1cccc(F)c1 (centres undefined) | . | 43* | 3 | . | 1 | .
Cc1ccc(C2=NC(C)(C)N=C2SCC(=O)Nc2ccc(Cl)cc2)cc1 | -14 | . | -1 | 7 | 0 | 66*
C[C@H]1CN([C@@H](C)CO)C(=O)c2cccc(NC(=O)c3ccc(-c4nccs4)cc3)c2O[C@@H]1CN(C)C(=O)Nc1ccccc1 | . | 0 | . | . | . | .
O=C(O)COc1ccc(NC(=O)C(c2ccccc2)c2ccccc2)cc1 | -1 | 0 | -5 | 8 | -26 | 99
CNC(=O)C1C(=S)NC(N)=C(C#N)C1c1ccccc1 (centres undefined) | 3 | . | 1 | 49 | 69* | 97
C/C(CCc1ccccc1)=N\NC(=O)COc1ccccc1C | -6 | 43* | -3 | -1 | 4 | 102
CCn1ncc(Br)c1C(=O)Nc1ccccc1OC | -6 | 44* | 0 | 3 | -7 | 100
CCOc1ccccc1C(=O)NC(C(=O)NCCc1ccccn1)C(C)C (centres undefined) | -1 | 0 | -8 | 0 | -13 | 104
CC1(C(=O)NS(=O)(=O)c2ccc(Br)cc2)CCN1C(=O)Cc1ccsc1 (centres undefined) | . | 0 | 0 | . | 3 | 95
CNC(=O)CN1C(=O)NC(Cc2c[nH]c3ccccc23)C1=O (centres undefined) | 3 | 0 | -8 | 15 | 9 | 103
CC(C)NC(=O)N(C)C[C@H]1Oc2c(NS(=O)(=O)c3ccccc3)cccc2C(=O)N([C@@H](C)CO)C[C@@H]1C | . | 0 | . | . | . | .
Cc1cc([N+](=O)[O-])ccc1NC(=O)C[n+]1ccc(N(C)C)cc1 | 0 | 43* | -4 | 3 | -3 | 100
